Laboratory results published in ChEMBL document CHEMBL4270646, “Novel antimalarial chloroquine- and primaquine-quinoxaline 1,4-di-N-oxide hybrids: Design, synthesis, Plasmodium life cycle stage profile, and preliminary toxicity studies” (Eur J Med Chem, 2018).

Legend:
[1] = Cytotoxicity against human HepG2 cells assessed as reduction in cell viability after 48 hrs by MTT assay; type: cell-based
Method in brief: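 Cells seeded at 2 × 10^5 per well and allowed 24 h at 37°C, 5% CO2 to form a monolayer. Dilutions added in triplicate and incubated 48 h. MTT (2 mg/mL) then added for 4 h, followed by DMSO for 20 min at room temperature. Absorbance read at 550 nm; DMSO diluent and untreated cells served as negative controls. CC50 derived from the curve.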

Plasmodium falciparum = assay: Antiplasmodial activity against the multidrug-resistant Plasmodium falciparum […] infected in human red blood cells assessed as reduction in parasite growth after 48 hrs by Hoechst 33342 staining based flow cytometric analysis; type: functional, organism-based
Method in brief: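 Ring-stage cultures (>80% rings) at 1% parasitaemia in A+ human erythrocytes, 2% haematocrit. Medium RPMI 1640 with 10% A+ serum, 37°C, 5% CO2/5% O2. Compounds in DMSO at 1.56–100 µg/mL final, DMSO ≤1%. After 48 h, cells stained with Hoechst 33342 and 1×10^4 counted by flow cytometry. IC50 from logistic dose-response regression; three independent experiments in triplicate.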

Mus musculus = assay: Acute toxicity in BALB/c mouse assessed as effect on body weight at 300 mg/kg, po administered as single dose measured every day for 14 days; type: organism-based; details: in vivo, 336 h
Method in brief: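 Female BALB/c mice, 6-8 weeks old, 20-23 g, in groups of three. Single oral dose of 300 or 500 mg/kg; vehicle DMSO 100% given to controls. Mice watched for signs of toxicity for 4 h after dosing. Physical appearance, injury, pain and illness recorded daily for 14 days. Euthanasia in a CO2 chamber on day 14 or earlier if suffering.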

[2] = Selectivity index, ratio of CC50 for human primary hepatocytes to IC50 for GFP-expressing Plasmodium falciparum sporozoites; type: toxicity; details: read-out: Ratio CC50/IC50
Method in brief: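 Selectivity index = CC50 (matching cell) / IC50 (matching parasite). Cell–parasite pairs: HepG2-CD81 with P. yoelii, HepG2 with P. berghei, human hepatocytes with P. falciparum.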

For `COc1cc(NC(C)CCCNC(=O)c2c(C)[n+]([O-])c3ccccc3[n+]2[O-])c2ncccc2c1` (centres undefined), the CC50 at 48 h [1] was 39.5 µM, the IC50 (Plasmodium falciparum) was 68.2 µM and the Activity (Mus musculus) was “Non-Toxic”. For the same molecule, the selectivity ratio [2] was 39.5.
